Laboratory results as given in ChEMBL document CHEMBL1130202, “Biologically active heteroarotinoids exhibiting anticancer activity and decreased toxicity” (J Med Chem, 1997).
Active and inactive are the calls of the source.

Experiments:
Mus musculus [1] = organism: Mus musculus; test: Effect of compound on white blood cells levels in mice at mid dose 2 on day 8; type: functional
Procedure, shortened: (§1)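 Male B6D2F1 mice were gavaged daily with compound in corn oil at low, mid 1, mid 2 or high dose. Serum triglycerides and circulating white blood cells were measured on the stated day (8, 29, 36, 65). Values are group mean ± SD expressed as % relative to corn-oil vehicle, with significance at p ≤ 0.05.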

Mus musculus [2] = organism: Mus musculus; test: Fracture incidence in mouse at mid dose 1; 5/8
Mus musculus [3] = organism: Mus musculus; test: Enlarged spleen in Gross pathological observations in mice with hypervitaminosis A at mid dose 1 with gross observations/total number of mice in group; 5/16; type: functional, organism-based
Mus musculus [4] = organism: Mus musculus; test: Effect of compound on Spleen to body weight ratios in mice at high dose on day 65; all the animals died by day 65; type: functional, organism-based
Procedure, shortened: (§2)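 Male B6D2F1 mice dosed daily by gavage with compound in corn oil; vehicle 1 (corn oil) controls run to termination on day 65. Low, mid 1, mid 2 and high dose groups, with dosage increases partway through the study. Organ-to-body weight ratios (×1000) taken at necropsy on day 65, reported as mean ± SD for 4 to 8 animals and as % difference from vehicle.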

Mus musculus [5] = organism: Mus musculus; test: Effect of compound on right testicle to body weight ratios in mice at high dose on day 65; all the animals died by day 65; type: functional, organism-based; procedure, shortened: as §2
Mus musculus [6] = test: Alopecia observed at 0.8 mg/kg/day dose in mice with hypervitaminosis; 3/16; type: functional, organism-based
[7] = Mortality rate in mice at 0.2 mg/kg/day; range (8-19); type: ADME, organism-based; details: mouse, in vivo
Procedure, shortened: (§3)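 Male B6D2F1 mice given compound daily by gavage in corn oil at the stated dose levels, with corn oil vehicle controls. Deaths counted as animals found dead or sacrificed moribund, with day(s) of death recorded. Heteroarotinoid groups ran to day 65 and low-dose reference groups to day 25.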

Mus musculus [8] = test: Enlarged spleen in Gross pathological observations with hypervitaminosis A at 0.01 mg/kg/day dose with gross observations/total number of animals in group; 5/8; type: functional, organism-based
Mus musculus [9] = test: Enlarged spleen in Enlarged spleen in Gross pathological observations with hypervitaminosis A in mice at 0.2 mg/kg/day dose with gross observations/total number of animals in group; 0/16; type: functional, organism-based
Mus musculus [10] = test: Alopecia observed at 0.05 mg/kg/day dose in mice with hypervitaminosis; 8/8; type: functional, organism-based
Mus musculus [11] = test: Avoiding pressure on limbs at 0.8 mg/kg/day dose in mice hypervitaminosis; 0/16; type: functional, organism-based; details: Limb
Mus musculus [12] = test: Effect of compound on right testicle to body weight ratios in mice at 0.4 mg/kg/day dose on day 65; type: functional, organism-based
Mus musculus [13] = test: Avoiding pressure on limbs at 0.01 mg/kg/day dose in mice hypervitaminosis; 0/16; type: functional, organism-based; details: Limb
Mus musculus [14] = test: Effect of compound on adrenal to body weight ratios in mice at 0.2 mg/kg/day dose; all the animals died by day 65; type: functional, organism-based
Mus musculus [15] = test: Effect of compound on right testicle to body weight ratios in mice at 0.01 mg/kg/day dose on day 25; type: functional, organism-based
Mus musculus [16] = test: Average number of fractures per mouse at 0.2 mg/kg/day; 1/3
Mus musculus [17] = test: Average number of fractures per mouse at 0.05 mg/kg/day
Mus musculus [18] = test: Fracture incidents in mouse at 0.4 mg/kg/day; 3/12
Mus musculus [19] = test: Effect of compound on thymus to body weight ratios in mice at 0.1 mg/kg/day dose; all the animals died by day 65; type: functional, organism-based
Procedure, shortened: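 Male B6D2F1 mice were dosed daily by gavage in corn oil, with TTNPB given at 0.1–0.8 or 0.01/0.05 mg/kg/day. Thymus-to-body weight ratio (×1000) was taken at necropsy on day 65 against vehicle 1, or on day 25 for the 0.01/0.05 groups against vehicle 2. Mean ± SD of 4–8 animals, reported as % difference from vehicle.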

Mus musculus [20] = test: Enlarged spleen in Gross pathological observations with hypervitaminosis A at 0.8 mg/kg/day dose with gross observations/total number of animals in group; 0/16; type: functional, organism-based
[21] = Mortality rate in mice at 0.4 mg/kg/day; range (8-19); type: ADME, organism-based; details: mouse, in vivo; procedure, shortened: as §3
Mus musculus [22] = test: Enlarged lymph in gross pathological observations with hypervitaminosis A in mice at 0.4 mg/kg/day dose with gross observations/total number of animals in group; 12/16; type: functional, organism-based
Mus musculus [23] = test: Enlarged lymph in gross pathological observations with hypervitaminosis A in mice at 0.8 mg/kg/day dose with gross observations/total number of animals in group; 8/16; type: functional, organism-based
Mus musculus [24] = test: Alopecia observed at 0.1 mg/kg/day dose in mice with hypervitaminosis; 10/16; type: functional, organism-based
Mus musculus [25] = test: Effect of compound on Spleen to body weight ratios in mice at 0.4 mg/kg/day dose on day 65; dead by day 65; type: functional, organism-based; procedure, shortened: as §2
Mus musculus [26] = test: Alopecia observed at 0.4 mg/kg/day dose in mice with hypervitaminosis; 8/16; type: functional, organism-based
Mus musculus [27] = test: Effect of compound on Spleen to body weight ratios in mice at 0.1 mg/kg/day dose on day 65; dead by day 65; type: functional, organism-based; procedure, shortened: as §2
Mus musculus [28] = test: Fracture incidents in mouse at 0.2 mg/kg/day; 3/8
Mus musculus [29] = test: Effect of compound on adrenal to body weight ratios in mice at 0.8 mg/kg/day dose; all the animals died by day 65; type: functional, organism-based
Mus musculus [30] = organism: Mus musculus; test: Alopecia in mice observed at mid dose 2 with Hypervitaminosis; 1/16; type: functional, organism-based
Mus musculus [31] = organism: Mus musculus; test: Alopecia in mice observed at low dose with Hypervitaminosis; 1/16; type: functional, organism-based
Mus musculus [32] = organism: Mus musculus; test: Enlarged lymph in gross pathological observations in mice with hypervitaminosis A at mid dose 1 with gross observations/total number of mice in group; 0/16; type: functional, organism-based
Mus musculus [33] = organism: Mus musculus; test: Effect of compound on serum Alkaline phosphatase levels in mice at mid dose 1 on day 29; type: functional
Procedure, shortened: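 Male B6D2F1 mice dosed daily by oral gavage in corn oil at low, mid 1, mid 2 or high dose. Blood sampled on set days (8, 29, 36, 65) for clinical chemistry, serum alkaline phosphatase and triglycerides. Group mean ± SD reported as % relative to vehicle 1; significance p < 0.05 versus corn oil vehicle.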

Mus musculus [34] = organism: Mus musculus; test: Avoiding pressure on limbs in mice at high dose with Hypervitaminosis; 0/16; type: functional, organism-based; details: Limb
Mus musculus [35] = organism: Mus musculus; test: Effect of compound on Spleen to body weight ratios in mice at low dose; type: functional; procedure, shortened: as §2
Mus musculus [36] = organism: Mus musculus; test: Alopecia in mice observed at mid dose 1 with Hypervitaminosis; 1/16; type: functional, organism-based
Mus musculus [37] = organism: Mus musculus; test: Fracture incidence in mouse at mid dose 2; 4/8
Mus musculus [38] = organism: Mus musculus; test: Alopecia in mice observed at low dose with Hypervitaminosis; 0/16; type: functional, organism-based
Mus musculus [39] = organism: Mus musculus; test: Effect of compound on serum triglycerides levels in mice at mid dose 2 on day 36; type: functional; procedure, shortened: as §1
Mus musculus [40] = organism: Mus musculus; test: Enlarged lymph in gross pathological observations in mice with hypervitaminosis A at mid dose 2 with gross observations/total number of mice in group; 1/16; type: functional, organism-based
Mus musculus [41] = organism: Mus musculus; test: Mortality rate in mice in high dose; type: functional; procedure, shortened: as §3
Mus musculus [42] = organism: Mus musculus; test: Mortality rate in mice in mid dose 2; type: functional; procedure, shortened: as §3

C/C(=C\c1ccc(C(=O)O)cc1)c1ccc2c(c1)C(C)(C)CCO2
5.26: Activity (Mus musculus [1])
active: Activity (Mus musculus [2]) Weak activity | Activity (Mus musculus [3]) Weak activity | Activity (Mus musculus [4]) Toxic | Activity (Mus musculus [5]) Toxic

C/C(=C\c1ccc(C(=O)O)cc1)c1ccc2c(c1)C(C)(C)CCC2(C)C
inactive: Activity (Mus musculus [6]) | Activity (Mus musculus [9]) | Activity (Mus musculus [11]) | Activity (Mus musculus [13]) | Activity (Mus musculus [20])
3.3: Activity (Mus musculus [17])
14 day of death: Mortality [21]
6 day of death: Mortality [7]
active: Activity (Mus musculus [8]) Weak activity | Activity (Mus musculus [10]) | Activity (Mus musculus [12]) Toxic | Activity (Mus musculus [14]) Toxic | Activity (Mus musculus [15]) Toxic | Activity (Mus musculus [16]) Weak activity | Activity (Mus musculus [18]) Weak activity | Activity (Mus musculus [19]) Toxic | Activity (Mus musculus [22]) | Activity (Mus musculus [23]) Weak activity | Activity (Mus musculus [24]) Weak activity | Activity (Mus musculus [25]) Toxic | Activity (Mus musculus [26]) Weak activity | Activity (Mus musculus [27]) Toxic | Activity (Mus musculus [28]) Weak activity | Activity (Mus musculus [29]) Toxic

CC(/C=C/C=C(\C)c1ccc2c(c1)C(C)(C)CCS2)=C\C(=O)O
inactive: Activity (Mus musculus [30]) | Activity (Mus musculus [31]) | Activity (Mus musculus [32]) | Activity (Mus musculus [34]) | Activity (Mus musculus [36])
135.8: Activity (Mus musculus [33])
2.1: Activity (Mus musculus [35])

CC(/C=C/C=C(\C)c1ccc2c(c1)C(C)(C)CCO2)=C\C(=O)O
active: Activity (Mus musculus [37]) Weak activity
0 day of death: Mortality (Mus musculus [41]) | Mortality (Mus musculus [42])
inactive: Activity (Mus musculus [38]) | Activity (Mus musculus [40])
195.9: Activity (Mus musculus [39])
